# Published values gathered from unrelated publications.
# Compare with care: the assays were run in different laboratories.
# CDK4: Cyclin-dependent kinase 4 (CDK4, Homo sapiens, UniProt P11802)
# CDK4 with cyclin D3: Cyclin-dependent kinase 4, with cyclin D3 (CDK4, Homo sapiens, UniProt P11802)
# CDK4 with cyclin D1: Cyclin-dependent kinase 4, with cyclin D1 (CDK4, Homo sapiens, UniProt P11802)
SMILES,target,observed,mode,technique,concentration,endpoint,result
O=C(c1ccccc1)[C@H]1Cc2c(cc([N+](=O)[O-])cc2[N+](=O)[O-])[C@@H](O)[C@@]12C(=O)Nc1ccccc12,CDK4,cell-free assay,inhibitor,TR-FRET,1 µM,inhibition,39.5%
Nc1ncnc2occ(-c3ccc(NC(=O)Nc4cc(C(F)(F)F)ccc4F)cc3)c12,CDK4 with cyclin D3,cell-free assay,inhibitor,,20 µM,remaining signal,51%
CN1CC(Oc2cnc(C#N)cc2-c2ccn3nc(NC(=O)C4CC4)cc3c2)C1,CDK4 with cyclin D3,enzyme activity,inhibitor,,1 µM,inhibition,-9%
CN(CCCC(F)(F)F)c1nccc(-c2cnn3ncccc23)n1,CDK4 with cyclin D3,binding,,,1 µM,remaining binding,100%
COc1cc(Cl)c(C(=O)N[C@@H](CN[C@H]2CC[C@@H](N)CC2)Cc2ccc(C#N)cc2)cc1-c1ccc(CN[C@H](C)c2ccc(C)cc2)o1,CDK4 with cyclin D3,enzyme activity,inhibitor,,1 µM,remaining activity,103%
O=C(c1ccc(Cl)c(Cl)c1)[C@H]1Cc2c(cc([N+](=O)[O-])cc2[N+](=O)[O-])[C@@H](O)[C@@]12C(=O)Nc1ccccc12,CDK4,cell-free assay,inhibitor,TR-FRET,1 µM,inhibition,35.6%
O=C1NC(=O)c2cc(Nc3ccc(F)cc3)c(Nc3ccc(F)cc3)cc21,CDK4 with cyclin D1,cell-free assay,,,0.5 µM,remaining signal,101%
Cc1sc(C(=O)NC2COC2)cc1-n1cc(NC(=O)Nc2c(F)cccc2Cl)cn1,CDK4 with cyclin D1,enzyme activity,inhibitor,,10 µM,remaining activity,78%
COc1ccc(OC)c2c(=S)c3ccccc3[nH]c12,CDK4 with cyclin D1,cell-free assay,,,0.5 µM,remaining signal,93.5%
CN(C)c1nccc(-c2cnn3ncccc23)n1,CDK4 with cyclin D1,binding,,,1 µM,remaining binding,100%
O=C(Nc1cnn(-c2csc(C(=O)NC3COC3)c2)c1)Nc1ccccc1Cl,CDK4 with cyclin D3,enzyme activity,inhibitor,,5 µM,remaining activity,98.2%
CCC(=N\O)/C(C)=C/c1ccc(F)cc1,CDK4 with cyclin D3,cell-free assay,,competition with immobilised ligand,1 µM,remaining binding,74%
COc1cc2c(cc1OC)-c1[nH]nc(Nc3cccc(F)c3)c1C2,CDK4 with cyclin D3,cell-free assay,,,0.5 µM,remaining signal,95.4%
CC(C)(C)c1nc(-c2cccc(NS(=O)(=O)c3c(F)cccc3F)c2F)c(-c2ccnc(N)n2)s1,CDK4 with cyclin D3,enzyme activity,inhibitor,radiometric,1 µM,remaining activity,119%
CC(C)(O)[C@H]1CC[C@H](Nc2ccc3ncc(-c4cccc(C(F)(F)F)c4)n3n2)CC1,CDK4 with cyclin D3,enzyme activity,inhibitor,,1 µM,remaining activity,106%
CS(=O)(=O)CCNCc1ccc(-c2ccc3ncnc(Nc4ccc(OCc5cccc(F)c5)c(Cl)c4)c3c2)o1,CDK4 with cyclin D3,cell-free assay,,,0.5 µM,remaining signal,104%
COc1cc(-c2cn(C3CCc4c(F)cccc4N(CC(F)(F)F)C3=O)nn2)ccc1-n1cnc(C)c1 (stereo not drawn),CDK4 with cyclin D3,cell-free assay,,competition with immobilised ligand,1 µM,remaining binding,100%
N#CCCc1ccc2c(c1)-c1[nH]c3ccc([N+](=O)[O-])cc3c1CC(=O)N2,CDK4 with cyclin D1,cell-free assay,,,0.5 µM,remaining signal,11.8%
O=C(c1ccc(Br)cc1)[C@H]1Cc2c(cc([N+](=O)[O-])cc2[N+](=O)[O-])[C@H](O)[C@]12C(=O)Nc1ccccc12,CDK4,cell-free assay,inhibitor,TR-FRET,1 µM,inhibition,18.6%
C[C@H]1CCN(c2nccc(-c3cnn4ncccc34)n2)C1,CDK4 with cyclin D3,binding,,,1 µM,remaining binding,62%
O=C(c1ccccc1F)[C@H]1Cc2c(cc([N+](=O)[O-])cc2[N+](=O)[O-])[C@@H](O)[C@@]12C(=O)Nc1ccccc12,CDK4,cell-free assay,inhibitor,TR-FRET,1 µM,inhibition,38.9%
CCN(CC)CCNC(=O)c1c(C)[nH]c(/C=C2\C(=O)Nc3ccc(F)cc32)c1C,CDK4 with cyclin D1,cell-free assay,,,0.5 µM,remaining signal,81%
CC1CCCN1c1nccc(-c2cnn3ncccc23)n1 (stereo not drawn),CDK4 with cyclin D1,binding,,,1 µM,remaining binding,100%
CNC(=O)Nc1ccc2c(c1)[C@@]1(CC2)OC(=O)N(CC(=O)N(Cc2ccc(F)cc2)[C@@H](C)C(F)(F)F)C1=O,CDK4,cell-free assay,,competition with immobilised ligand,1 µM,remaining binding,73%
O=C1Nc2ccc(Cl)cc2C1=Cc1cc(Cl)c(O)c(Cl)c1,CDK4 with cyclin D1,cell-free assay,,,0.5 µM,remaining signal,94.7%
CC(=O)N1CCC(c2ccc(C(=O)NC(=N)N)cc2C(F)(F)F)CC1,CDK4,cell-free assay,,competition with immobilised ligand,1 µM,remaining binding,100%
CC(C)(C)c1nc2c(s1)c1nc(N)ncc1c1ccc(NS(=O)(=O)c3c(F)cccc3F)c(F)c12,CDK4 with cyclin D3,enzyme activity,inhibitor,radiometric,1 µM,remaining activity,100%
CN(C)c1nccc(-c2cnc3ncccn23)n1,CDK4,binding,,,1 µM,remaining binding,71%
COc1ccc(C(=O)[C@H]2Cc3c(cc([N+](=O)[O-])cc3[N+](=O)[O-])[C@H](O)[C@]23C(=O)Nc2ccccc23)cc1,CDK4,cell-free assay,inhibitor,TR-FRET,1 µM,inhibition,18.4%
CO[C@@H](C)c1c(Nc2ccc([C@H](N(C)C(=O)C3CCS(=O)(=O)CC3)C(F)(F)F)cc2)cnc2cc(Cl)nn12,CDK4 with cyclin D1,cell-free assay,,competition with immobilised ligand,1 µM,remaining binding,100%
COc1ccnn2ncc(-c3ccnc(N(C)C)n3)c12,CDK4 with cyclin D3,binding,,,1 µM,remaining binding,69%
COc1ccc2cc(OCC3(C(=O)O)CN(C(=O)c4ccc(F)cc4)C3)ccc2c1,CDK4 with cyclin D3,cell-free assay,,competition with immobilised ligand,1 µM,remaining binding,100%
Oc1cccc(-c2nc(N3CCOCC3)c3oc4ncccc4c3n2)c1,CDK4 with cyclin D3,cell-free assay,,,0.5 µM,remaining signal,92.5%
Cc1ccc(C(=O)NCc2ccsc2)cc1C#Cc1cn(C(C)C)c2ncnc(N)c12,CDK4 with cyclin D3,enzyme activity,inhibitor,,1 µM,activity vs control,92%
CSc1cccnc1N1CCN(Cc2nc3ccccc3[nH]2)CC1,CDK4 with cyclin D3,cell-free assay,,competition with immobilised ligand,1 µM,remaining binding,82%
F[C@@H]1CCN(c2nccc(-c3cnn4ncccc34)n2)C1,CDK4,binding,,,1 µM,remaining binding,100%
O=C(Nc1cnn(-c2csc(C(=O)NC3COC3)c2)c1)Nc1c(F)cccc1Cl,CDK4 with cyclin D1,enzyme activity,inhibitor,,5 µM,remaining activity,90.3%
CS(=O)(=O)c1cc(C2(NC(=O)c3cncc4c3cnn4-c3ccc(F)cc3)CC2)ccn1,CDK4 with cyclin D3,cell-free assay,,competition with immobilised ligand,1 µM,remaining binding,100%
O=C(c1ccc(F)cc1)[C@H]1Cc2c(cc([N+](=O)[O-])cc2[N+](=O)[O-])[C@H](O)[C@]12C(=O)Nc1ccccc12,CDK4,cell-free assay,inhibitor,TR-FRET,1 µM,inhibition,23.2%
